The list is not random: actives were taken first. Their share in the collection is about 2.2%.
Tb hexokinase: Trypanosoma brucei hexokinase 1 inhibitors, primary screen, biochemical, G6PDH-coupled NADH absorbance, MLSCN library | recombinant TbHK1, G6PDH-coupled NADH A340 | hit rate 0.11% among 220,000 | inhibition, % at 10 µM | hexokinase 1 [Trypanosoma brucei];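 active means inhibition of 50% or more in the single-dose primary screen; inactive means inhibition below 50%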
Runt-CBFb FRET: inhibitors of RUNX1 Runt–CBFb binding, primary screen, biochemical, FRET, Cerulean-Runt, Venus-CBFb, uHTS; hit rate 0.46% among 220,000; Cerulean-Runt/Venus-CBFb FRET ratio 530/480, 1 h; AID 1496, 2009; inhibition, % at 20 µM; Runt-related transcription factor 1 (Homo sapiens) + Core-binding factor subunit beta …;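 active means inhibition over about 50% at 20 µM in the single-dose screen, limit read from the data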;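 further: 0% = DMSO wells and 100% = excess unlabeled CBFb competitor control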
Target sequence (Q01196 whole entry, looked up): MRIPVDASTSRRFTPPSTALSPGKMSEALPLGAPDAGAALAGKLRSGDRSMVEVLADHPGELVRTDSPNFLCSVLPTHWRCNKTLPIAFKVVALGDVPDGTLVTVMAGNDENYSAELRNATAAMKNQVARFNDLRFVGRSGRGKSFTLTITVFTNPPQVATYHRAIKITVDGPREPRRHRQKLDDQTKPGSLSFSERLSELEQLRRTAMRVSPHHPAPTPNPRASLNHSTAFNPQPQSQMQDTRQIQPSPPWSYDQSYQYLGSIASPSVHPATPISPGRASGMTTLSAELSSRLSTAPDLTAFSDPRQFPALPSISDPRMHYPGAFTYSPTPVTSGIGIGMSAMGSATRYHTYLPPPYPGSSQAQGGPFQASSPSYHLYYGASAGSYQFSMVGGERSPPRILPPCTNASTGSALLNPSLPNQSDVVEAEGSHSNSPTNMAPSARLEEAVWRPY
Target sequence (Q13951 whole entry, looked up): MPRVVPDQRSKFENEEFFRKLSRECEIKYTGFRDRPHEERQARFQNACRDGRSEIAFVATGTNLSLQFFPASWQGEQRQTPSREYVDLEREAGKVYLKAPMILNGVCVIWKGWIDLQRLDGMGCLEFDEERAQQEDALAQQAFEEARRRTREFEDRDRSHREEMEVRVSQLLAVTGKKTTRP
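Assay system: Cerulean-tagged RUNX1 Runt domain (FRET donor) fusion protein / Amount: 100 nM each of Venus-CBFb and Cerulean-Runt domain / Medium: Tris buffer pH 7.5 with salts and BSA / Also added: Venus-CBFb 100 nM / Schedule: 1 h complex formation plus 1 h compound treatment, room temperature / Signal: FRET fluorescence / Read-out: loss of energy transfer signal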
Runt-SMMHC FRET: inhibitors of RUNX1 Runt–CBFb-SMMHC binding, primary screen, biochemical, FRET, Cerulean-Runt, Venus-CBFb-SMMHC, uHTS; Runt-related transcription factor 1 (Homo sapiens) + Core-binding factor subunit beta …; Cerulean-Runt/Venus-CBFb-SMMHC FRET ratio 530/480, 1 h; inhibition, % at 20 µM; hit rate 0.74% among 220,000; AID 1434, 2008;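 active means mean inhibition across duplicate retests at 20 µM reaching about 50%, limit read from the data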;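 further: 0% = DMSO wells and 100% = wells with excess untagged CBFb-SMMHC; inhibitors lower the FRET ratio by blocking Runt binding to CBFb-SMMHC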
RanGTP-Impb inh: inhibitors of RanGTP-importin-beta interaction, primary screen, biochemical, FRET, CFP-Ran, YFP-importin-beta, homogeneous | cell-free CFP-Ran/YFP-importin-beta FRET ratio | hit rate 1.1% among 300,000 | AID 2216, 2009 | Ran GTPase (GTP-bound) - importin-beta complex | inhibition, % (no concentration beside the values);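 active means more than half of the replicate wells show a fall in the fluorescence ratio signal beyond about 16%, limit read from the data, passing the limit was not always enough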;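 further: 0% = DMSO wells and 100% = Ran loaded with GDP instead of GTP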
14-3-3 Bad PPI: inhibitors of 14-3-3 zeta/Bad binding, primary screen, biochemical, TR-FRET, bovine 14-3-3 zeta. AID 781, 2007. hit rate 0.71% among 220,000. inhibition, % at 21.7 µM. TR-FRET 14-3-3zeta/Dy647-pBad peptide displacement, 1 h. 14-3-3 protein zeta/delta (Bos taurus), P63103;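 active means inhibition above about 70%, limit read from the data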;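 further: 0% = full 14-3-3 plus peptide FRET controls and 100% = background without 14-3-3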
Hck Nef HTS: inhibitors of Nef-activated human Hck kinase, primary screen, biochemical, Z-Lyte FRET, 384-well, Hck-YEEI; inhibition, % at 20 µM; hit rate 0.68% among 220,000; AID 463187, 2010; Tyrosine-protein kinase HCK (Homo sapiens), P08631; Recombinant Hck-YEEI plus Nef, Z-Lyte FRET kinase assay;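 active means Hck-Nef kinase inhibition above about 50%, limit read from the data; inactive means inhibition below that limit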;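 further: 0% = DMSO with Hck plus Nef and 100% = Hck alone without Nef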
Numbers without * were called inactive; ? = inconclusive; / = no result shown; + = active, no number; [ ] = another dose, or the depositor's remark.

SMILES	Tb hexokinase	Runt-CBFb FRET	Runt-SMMHC FRET	RanGTP-Impb inh	14-3-3 Bad PPI	Hck Nef HTS
COc1cc(C(=O)Nc2cccc(S(=O)(=O)N3CCCC3)c2)cc(OC)c1C	-11	3	0	1	6	13
CC(=O)c1cccc(NC(=O)c2ccc(Br)o2)c1	4	-2	2	2	-13	-2
c1coc(Cn2nnnc2CN2CCN(C3CCCC3)CC2)c1	4	2	-3	1	79*	1
CCOC(=O)NC(Nc1sc2c(c1C(=O)OC)CCN(C)C2)(C(F)(F)F)C(F)(F)F	-3	38	47	57*	-1	0
CC1CCC(=NNC(=O)Cc2ccccc2)CC1 (stereo not given)	2	/	-4	1	0	1
O=C(COC(=O)Cc1ccsc1)Nc1ccc(Cl)c(S(=O)(=O)N2CCOCC2)c1	7	0	-2	5	0	0
Cc1[nH]c2ccccc2c1CCCO	-13	9	84	18*	-4	-18
Cc1sc(NC(=O)c2cc(-c3ccc(Cl)cc3)nc3ccccc23)c(C(N)=O)c1C	-3	-3	-34	-5	79*	45
Cc1c(S(=O)(=O)N2CCCCC2)c(=O)n(C)c(=O)n1C	/	/	/	-2	/	/
O=C(O)C(Cc1ccccc1)N1C(=O)/C(=C/c2cccc3ccccc23)SC1=S (stereo not given)	13	-8	-11	/	-3	63*
CC(=O)Nn1cnc2c(c1=O)C1(CCCC1)Cc1ccccc1-2	-2	0	3	/	4	-12
CCN(CC)CCNc1c2c(c(C#N)c3nc4ccccc4n13)CCCC2	-3	30	61*	?	-5	21
COC(=O)CSc1nc2cc(OC)ccc2n1C	-5	-1	0	1	6	1
O=C(CNC(=O)c1ccccc1Br)N/N=C/c1cc(Br)ccc1O	2	10	26	0	93*	20
O=C(O)c1ccccc1-c1nc2ccccc2c(=O)[nH]1	-6	0	0	25*	-1	0
Cc1cccc(N/N=C(\C(N)=O)C2=NC(C)(C)Cc3ccccc32)c1	-16	-7	-2	4	-5	65*
CC(/C=C/c1ccccc1)NC(N)=O (stereo not given)	-4	1	-2	-1	3	-1
Cc1cccn2c(=O)c3cc(C(=O)N4COCC4(C)C)n(Cc4ccccc4)c3nc12	/	/	/	-1	/	/
O=C(CNc1ccccc1)NNC1=NCCC1	5	1	2	4	89*	-15
CC1CCN(C2(O)C(=O)Nc3ccc(Br)cc32)CC1 (stereo not given)	2	0	1	-3	83*	-21
COc1cc([N+](=O)[O-])ccc1NC(=S)Nc1cc(C(=O)OC(C)C)cc(C(=O)OC(C)C)c1	-15	-2	1	-1	-5	-1
CN(Cc1ccccc1)/C(=N/O)c1cccc(Cl)c1	/	/	/	1	/	/
O=[N+]([O-])c1ccccc1/C=N\Nc1nccs1	/	/	/	-1	/	/
C/C(=N\NC(=O)c1nnn(-c2nonc2N)c1CSc1ccc(Cl)cc1)c1ccco1	/	/	/	1	/	/

From PubChem
